# Results as given in ChEMBL document CHEMBL4715736, “Identification of anticancer agents based on the thieno[2,3-b]pyridine and 1H-pyrazole molecular scaffolds” (2016).
# Columns and labels:
# Assay type in all cases: functional
# SK-OV-3 = experiment: Growth inhibition of human SK-OV-3 cells assessed as cell growth at 100 uM incubated for 48 hrs by sulforhodamine B assay relative to control; details: read-out: Activity
# UACC-257 = experiment: Growth inhibition of human UACC-257 cells assessed as cell growth at 100 uM incubated for 48 hrs by sulforhodamine B assay relative to control; details: read-out: Activity
# DU-145 = experiment: Growth inhibition of human DU-145 cells assessed as cell growth at 0.01 uM incubated for 48 hrs by sulforhodamine B assay relative to control; details: read-out: Activity
# Summary of the method: (§1)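 NCI Developmental Therapeutics Program NCI60 panel. Compounds that were active in the 10 µM one-dose screen went on to dose–response testing. Growth at each concentration is expressed relative to untreated control (100%). GI50 (concentration giving 50% of maximal inhibition of proliferation) and TGI (concentration giving total growth inhibition) were derived from the curves.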
# SK-MEL-28 [1] = experiment: Growth inhibition of human SK-MEL-28 cells assessed as cell growth at 1 uM incubated for 48 hrs by sulforhodamine B assay relative to control; details: read-out: Activity
# HCT-15 [2] = experiment: Growth inhibition of human HCT-15 cells incubated for 48 hrs by sulforhodamine B assay
# Summary of the method: (§2)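 NCI60 panel at the NCI Developmental Therapeutics Program. Only compounds active in the 10 µM screen went to dose-response testing. GI50, the concentration giving 50% of maximal inhibition of proliferation, and TGI, the concentration giving total growth inhibition, were derived from the dose-response curves.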
# NCI-H460 = experiment: Growth inhibition of human NCI-H460 cells assessed as cell growth at 100 uM incubated for 48 hrs by sulforhodamine B assay relative to control; details: read-out: Activity
# COLO 205 = experiment: Growth inhibition of human COLO 205 cells assessed as cell growth at 1 uM incubated for 48 hrs by sulforhodamine B assay relative to control; details: read-out: Activity; summary of the method: as §1
# MDA-MB-231 = experiment: Growth inhibition of human MDA-MB-231 cells assessed as cell growth at 100 uM incubated for 48 hrs by sulforhodamine B assay relative to control; details: read-out: Activity
# NCI-H522 = experiment: Growth inhibition of human NCI-H522 cells incubated for 48 hrs by sulforhodamine B assay; summary of the method: as §2
# SK-MEL-28 [3] = experiment: Growth inhibition of human SK-MEL-28 cells assessed as cell growth at 100 uM incubated for 48 hrs by sulforhodamine B assay relative to control; details: read-out: Activity
# 786-0 [4] = experiment: Growth inhibition of human 786-0 cells incubated for 48 hrs by sulforhodamine B assay; summary of the method: as §1
# 786-0 [5] = experiment: Growth inhibition of human 786-0 cells assessed as cell growth at 0.01 uM incubated for 48 hrs by sulforhodamine B assay relative to control; details: read-out: Activity; summary of the method: as §1
# U-251 = experiment: Growth inhibition of human U-251 cells incubated for 48 hrs by sulforhodamine B assay
# Summary of the method: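 NCI DTP 60-line human tumour panel. Dose-response curves were run only for ligands active in the initial 10 µM screen. GI50 (concentration giving 50% of maximal inhibition of proliferation) and TGI (concentration giving total growth inhibition) were derived from these curves.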
# SF-539 [6] = experiment: Growth inhibition of human SF-539 cells assessed as cell growth at 0.1 uM incubated for 48 hrs by sulforhodamine B assay relative to control; details: read-out: Activity
# CCRF-CEM = experiment: Growth inhibition of human CCRF-CEM cells incubated for 48 hrs by sulforhodamine B assay; summary of the method: as §1
# IGROV-1 [7] = experiment: Growth inhibition of human IGROV-1 cells incubated for 48 hrs by sulforhodamine B assay; summary of the method: as §2
# A498 = experiment: Growth inhibition of human A498 cells assessed as cell growth at 0.01 uM incubated for 48 hrs by sulforhodamine B assay relative to control; details: read-out: Activity; summary of the method: as §1
# T47D = experiment: Growth inhibition of human T47D cells assessed as cell growth at 1 uM incubated for 48 hrs by sulforhodamine B assay relative to control; details: read-out: Activity
# SNB-19 = experiment: Growth inhibition of human SNB-19 cells assessed as cell growth at 0.1 uM incubated for 48 hrs by sulforhodamine B assay relative to control; details: read-out: Activity
# IGROV-1 [8] = experiment: Growth inhibition of human IGROV-1 cells assessed as cell growth at 1 uM incubated for 48 hrs by sulforhodamine B assay relative to control; details: read-out: Activity
# 786-0 [9] = experiment: Growth inhibition of human 786-0 cells assessed as cell growth at 0.1 uM incubated for 48 hrs by sulforhodamine B assay relative to control; details: read-out: Activity; summary of the method: as §1
# NCI-H226 = experiment: Growth inhibition of human NCI-H226 cells incubated for 48 hrs by sulforhodamine B assay; summary of the method: as §2
# OVCAR-8 = experiment: Growth inhibition of human OVCAR-8 cells assessed as cell growth at 0.01 uM incubated for 48 hrs by sulforhodamine B assay relative to control; details: read-out: Activity
# HOP-62 = experiment: Growth inhibition of human HOP-62 cells assessed as cell growth at 1 uM incubated for 48 hrs by sulforhodamine B assay relative to control; details: read-out: Activity
# A549 = experiment: Growth inhibition of human A549/ATCC cells assessed as cell growth at 0.01 uM incubated for 48 hrs by sulforhodamine B assay relative to control; details: read-out: Activity; summary of the method: as §1
# UACC-62 = experiment: Growth inhibition of human UACC-62 cells assessed as cell growth at 1 uM incubated for 48 hrs by sulforhodamine B assay relative to control; details: read-out: Activity
# LOX IMVI = experiment: Growth inhibition of human LOX IMVI cells incubated for 48 hrs by sulforhodamine B assay; summary of the method: as §2
# SNB-75 = experiment: Growth inhibition of human SNB-75 cells assessed as cell growth at 1 uM incubated for 48 hrs by sulforhodamine B assay relative to control; details: read-out: Activity
# SR = experiment: Growth inhibition of human SR cells assessed as cell growth at 0.1 uM incubated for 48 hrs by sulforhodamine B assay relative to control; details: read-out: Activity
# M14 = experiment: Growth inhibition of human M14 cells assessed as cell growth at 0.01 uM incubated for 48 hrs by sulforhodamine B assay relative to control; details: read-out: Activity
# SF-539 [10] = experiment: Growth inhibition of human SF-539 cells assessed as cell growth at 100 uM incubated for 48 hrs by sulforhodamine B assay relative to control; details: read-out: Activity
# OVCAR-3 = experiment: Growth inhibition of human OVCAR-3 cells assessed as cell growth at 0.01 uM incubated for 48 hrs by sulforhodamine B assay relative to control; details: read-out: Activity
# HCT-15 [11] = experiment: Growth inhibition of human HCT-15 cells assessed as cell growth at 0.01 uM incubated for 48 hrs by sulforhodamine B assay relative to control; details: read-out: Activity
# HCT-116 = experiment: Growth inhibition of human HCT-116 cells incubated for 48 hrs by sulforhodamine B assay; summary of the method: as §2
# [12] = read-out: LC50 (the source's name)
compound,measurement,setting,value
Nc1c(C(=O)Nc2ccccc2)sc2nc3c(cc12)CN(Cc1ccccc1)CC3,growth at 100 µM,SK-OV-3,5%
same,growth at 100 µM,UACC-257,44%
same,growth at 0.01 µM,DU-145,106%
same,growth at 1 µM,SK-MEL-28 [1],94%
same,GI50,HCT-15 [2],24.7 µM
same,LC50,HCT-15 [2],> 100 µM
same,TGI,HCT-15 [2],> 100 µM
same,growth at 100 µM,NCI-H460,8%
same,growth at 1 µM,COLO 205,93%
same,growth at 100 µM,MDA-MB-231,16%
same,GI50,NCI-H522,32.5 µM
same,LC50,NCI-H522,> 100 µM
same,TGI,NCI-H522,> 100 µM
same,growth at 100 µM,SK-MEL-28 [3],28%
same,GI50,786-0 [4],13 µM
same,TGI,786-0 [4],> 100 µM
same,CC50,786-0 [4]; [12],> 100 µM
same,growth at 0.01 µM,786-0 [5],96%
same,GI50,U-251,13.9 µM
same,LC50 (concentration killing 50% of cells),U-251,> 100 µM
same,TGI,U-251,> 100 µM
same,growth at 0.1 µM,SF-539 [6],90%
same,GI50,CCRF-CEM,50.3 µM
same,LC50,CCRF-CEM,> 100 µM
same,TGI,CCRF-CEM,> 100 µM
same,GI50,IGROV-1 [7],37.8 µM
same,LC50,IGROV-1 [7],> 100 µM
same,TGI,IGROV-1 [7],> 100 µM
same,growth at 0.01 µM,A498,91%
same,growth at 1 µM,T47D,83%
same,growth at 0.1 µM,SNB-19,94%
same,growth at 1 µM,IGROV-1 [8],101%
same,growth at 0.1 µM,786-0 [9],90%
same,GI50,NCI-H226,4.91 µM
same,TGI,NCI-H226,> 100 µM
same,CC50,NCI-H226; [12],> 100 µM
same,growth at 0.01 µM,OVCAR-8,100%
same,growth at 1 µM,HOP-62,88%
same,growth at 0.01 µM,A549,98%
same,growth at 1 µM,UACC-62,89%
same,GI50,LOX IMVI,10.5 µM
same,LC50,LOX IMVI,> 100 µM
same,TGI,LOX IMVI,> 100 µM
same,growth at 1 µM,SNB-75,64%
same,growth at 0.1 µM,SR,91%
same,growth at 0.01 µM,M14,98%
same,growth at 100 µM,SF-539 [10],11%
same,growth at 0.01 µM,OVCAR-3,98%
same,growth at 0.01 µM,HCT-15 [11],102%
same,GI50,HCT-116,11 µM
same,LC50 (concentration killing 50% of cells),HCT-116,> 100 µM
same,TGI,HCT-116,> 100 µM
